Assay outcomes deposited in PubChem by SRMLSC.
PostGolgi yeast – growth inhibition of a yeast mutant, post-Golgi transport screen. hit rate 0.9% among 98,000. post-Golgi transport phenotypic cell assay. inhibition, % at 10 µM;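 note: yeast cells grown in 1536-well plates; yeast grown about 18 h at 30C before absorbance read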
Ecoli WT expand – growth inhibitors of E. coli BW25113 wild type. OD600 absorbance. growth inhibition, % at 100 µM. hit rate 0.15% among 98,000. AID 710;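 active = growth inhibition above about 50% at one test dose, limit read from the data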;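 note: growth measured after 20 h incubation at 37 °C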
HER2 expr 66K – Her2 kinase expression inhibition; AID 645; HER2 level % of control, % at 10 µM; hit rate 0.69% among 65,000; P04626; SKBR-3 HER2 protein level, AlphaScreen, 18-24 h; stronger effect = lower value;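 active = HER2 level under 5% of the carrier-only control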;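 note: 100% = DMSO carrier and 0% = 500 nM PU-H71 HSP90 inhibitor; lower value means stronger loss of Her2 protein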
PostGolgi ctrl – inhibits growth of the yeast control strain. inhibition, % at 10 µM. hit rate 5% among 98,000. efflux-deficient yeast background strain, growth absorbance A615, 16 h
Ecoli tolC – growth inhibitors of E. coli BW25113 tolC mutant; OD615; growth inhibition, % at 10 µM (by protocol); hit rate 2.2% among 65,000; AID 573;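 active = growth inhibition at or above a cutoff equal to the mean over every tested compound plus 3 SD, cut at about 60% in these data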;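 note: growth measured after 20 h incubation at 37 °C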
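Doses: one dose of 10 µM final / Material: E. coli BW25113 ΔtolC::kan, tolC deletion mutant strain / Buffer or medium: LB with kanamycin 50 µg/mL / Evaluation: percent growth inhibition / Detection: optical density read at 615 nm / Incubation: 37 °C, 20 h exposure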
* = called active by the depositor; . = no result given. In the library only some 6.6% were active in any assay of this set; here they are far more common. Cut-off read from the data, not from the text of the source, unless noted: active = inhibition above about 30%; inactive = the rest.

SMILES | PostGolgi yeast | Ecoli WT expand | HER2 expr 66K | PostGolgi ctrl | Ecoli tolC
CN(Cc1ccccc1)c1ncnc2c1cnn2-c1ccccc1 | 6 | -15 | 116 | 28 | 92*
C=C(C)c1cccc(C(C)(C)NC(=O)N2CCCCC2CC)c1 (configuration not stated) | -10 | 4 | . | 5 | .
COc1ccc(CSc2nc(C)cc(=O)[nH]2)cc1Br | -5 | -3 | 109 | 17 | 5
O=C(Nc1ccc(Br)cc1)c1ccc(CSC2=NCCS2)cc1 | 2 | -10 | . | 34* | .
COC(=O)C(CC(=O)c1ccc(Br)cc1)n1ccnc1 (configuration not stated) | -5 | 59* | 67 | -3 | 5
Cc1sc2nc(C3CC3)nc(NCCNS(C)(=O)=O)c2c1C | 2 | 5 | 84 | -7 | -2
CC(C)OCCCNC(=O)Cn1nc(-c2ccccc2)ccc1=O | -1 | 6 | 99 | 7 | 4
CNc1nc(Nc2ccc(C(C)=O)cc2)nc(OC(C(F)(F)F)C(F)(F)F)n1 | 7 | -3 | 98 | 30* | 67*
O=C(CSc1nnc(-c2ccccn2)n1Cc1ccccc1)NC1CCCC1 | 18 | 4 | 84 | 1 | 13
CCCCN(CCCC)S(=O)(=O)c1ccc(NS(=O)(=O)c2ccc(NC(C)=O)cc2)cc1 | -2 | -12 | . | -5 | .
COc1ccc(C2C=C(c3cccs3)Nc3nc(CCCO)nn32)cc1 (configuration not stated) | 9 | -4 | 93 | 45* | -7
CCn1[nH]c(=O)c(=Nc2c(C)n(C)n(-c3ccccc3)c2=O)cc1-c1ccc(Cl)cc1 | 6 | -6 | 106 | -4 | 12
CC1(C)CC(=O)C2=C(C1)c1c(ccc3ccccc13)NC2c1ccc(Br)o1 (configuration not stated) | 14 | -12 | . | 69* | .
CCN(CC)c1nc(-c2cccc(OC)c2O)nc2ccccc12 | -3 | -3 | 86 | 32* | -1
Cn1c(=O)[nH]c(=O)c2[nH]c(CN3CCN(C(=O)c4ccco4)CC3)nc21 | 8 | 5 | 91 | 3 | -24
COc1ccccc1NS(=O)(=O)c1cc(Cl)ccc1OC | 8 | -3 | 100 | 10 | -3
COc1ccc(/C=C(/C(=O)c2ccc(Cl)cc2Cl)n2cncn2)cc1 | 85* | 5 | . | 33* | .
c1ccc(CN2CCN(c3nc4ccccc4n4cnnc34)CC2)cc1 | -4 | 8 | 99 | 34* | 4
CCOC(=O)N1CCN(C(=O)CSCC(=O)N=c2sc3cc(OC)ccc3n2C)CC1 | . | . | 98 | . | 10
CC(=O)N1CCc2cc(S(=O)(=O)NCCC(=O)N3CCN(c4ccccn4)CC3)ccc21 | 10 | 1 | 96 | 35* | -9
O=C(NCc1ccc(F)cc1)c1ccc(CS(=O)(=O)Cc2ccc(F)cc2)o1 | -5 | 1 | 97 | -4 | 3
C=CCOc1nc(-c2ccncc2)nc2ccccc12 | 17 | -4 | 89 | 48* | 3
O=C(CNC(=O)Cc1ccccc1)NCC(=O)OCC(=O)c1cccc2ccccc12 | -1 | 3 | . | -1 | .
Cc1[nH]c2ccccc2c1C(=O)CSc1nc2ccccc2c(=O)n1CCCN1CCOCC1 | 0 | -11 | . | 36* | .
COc1ccc(-c2cc(C(=O)N3CCN(C(c4ccccc4)c4ccccc4)CC3)no2)cc1OC | 10 | -10 | 77 | 2 | 8
SMILES | PostGolgi yeast | Ecoli WT expand | HER2 expr 66K | PostGolgi ctrl | Ecoli tolC
COc1ccc(CNC(=O)COC(=O)C2=COCCO2)cc1 | 37* | 1 | . | 10 | .
Nc1nc(CSc2nnnn2-c2ccccc2)nc(N2CCCc3ccccc32)n1 | 4 | -3 | 74 | 57* | 48
COc1cccc(-c2cc(C(=O)N3CCCCC3C)no2)c1 (configuration not stated) | 4 | 4 | 69 | 15 | 2
NC(=S)Nc1cccc2cccnc12 | 11 | 5 | . | 35* | .
Cn1c(-c2c(N)n(CCCc3ccccc3)c3nc4ccccc4nc23)nc2ccccc21 | 25 | -20 | . | 17 | .
CCn1c(=O)cc(SCC(=O)N2CCN(c3ccccc3F)CC2)c2ccccc21 | 10 | -2 | . | 13 | .
O=c1cc(NCc2ccco2)c2ccccc2o1 | -12 | 16 | 59 | 12 | -2
COC(=O)CSc1cnc2ccccc2n1 | -5 | 7 | . | 32* | .
c1ccc(-c2nn3c(-c4ccncc4)nnc3s2)nc1 | . | . | 92 | . | 13
CSc1ccccc1NC(=O)c1ccccc1N(Cc1ccccc1)S(C)(=O)=O | -4 | -4 | . | 12 | .
Clc1ccc(-c2n[nH]c3c2CCC3)cc1Cl | 101* | 3 | . | 69* | .
O=C(Cn1c(C(=O)N2CCN(C3CCCCC3)CC2)cc2sccc21)c1ccccc1 | 5 | 1 | 86 | 31* | 20
Cn1nc(C(F)(F)F)c2cc(NC(=O)OCc3ccc(C(C)(C)C)cc3)sc21 | -5 | -4 | . | 38* | .
CC1c2[nH]c3ccccc3c2CCN1C(=O)Nc1ccccc1 (configuration not stated) | . | . | 64 | . | 44
Cn1c(=O)c2c(nc(N3CCc4ccccc4C3)n2Cc2ccccc2F)n(C)c1=O | 9 | -1 | 111 | 47* | 34
O=C(O)c1nc(N2CCCC2)ncc1Cl | 1 | -2 | . | -11 | .
CS(=O)(=O)Nc1ccc(C(=O)NCc2ccccn2)cc1 | 2 | 11 | 109 | 16 | -9
O=S(=O)(Nc1ccc(-n2cccc2)cc1)c1ccc(Cl)cc1Cl | -4 | -8 | . | 67* | .
CCOC(=O)c1ccccc1NC(=O)CN(c1cccc(OC)c1)S(C)(=O)=O | -5 | -16 | 109 | 6 | 11
Cc1ccccc1OCC(=O)Nc1ccccc1N1CCCCC1 | -4 | 6 | 114 | 0 | 39
O=[N+]([O-])c1ccc(Sc2nccn2Cc2ccccc2)c([N+](=O)[O-])c1 | -1 | 8 | . | 16 | .
O=C(Nc1ccccc1C(=O)NC(Cc1c[nH]c2ccccc12)C(=O)O)c1ccco1 (configuration not stated) | 3 | 8 | 88 | -10 | 10
O=C(NCc1ccccc1)c1ccc(-c2ccc(F)cc2)o1 | 0 | 3 | . | 31* | .
COC(=O)c1ccc(Cn2nnc3c(sc4nc(N5CCOCC5)c5c(c43)CCCC5)c2=O)o1 | . | . | 193 | . | -2
COc1ccc(Cc2nc(C(=O)Nc3ccc(Cl)cc3)cs2)cc1 | 19 | -13 | . | 38* | .
O=C(COC(=O)Cc1ccc(S(=O)(=O)N2CCCCC2)s1)Nc1ccc2c(c1)OCO2 | -3 | 0 | 105 | 36* | 4
COc1ccc(-c2oc(NC(=O)CCl)c(C#N)c2-c2ccc(OC)cc2)cc1 | 28 | 2 | . | 50* | .
O=C(Nc1cccc(Cl)c1)OCc1cn(-c2ccc(Cl)cc2)nn1 | -3 | -4 | . | 0 | .
CC(=O)Oc1c(Cl)c(N2CCOCC2)c(OC(C)=O)c2ccccc12 | 15 | 6 | 78 | 9 | -1
